≈ marks a conversion by molar mass, not a printed value.
Columns and labels:
Cryptococcus neoformans = assay: Antifungal activity against Cryptococcus neoformans after 24 to 72 hrs by broth microdilution method; format: functional
Method in brief: (§1)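 Broth microdilution MIC per CLSI M27-A3 (yeasts) or M38-A2 (molds). RPMI 1640 with L-glutamine, without bicarbonate, buffered to pH 7.0 with 0.165 M MOPS. Final test range for the compounds was 0.175–87.5 μM. Incubation at 35°C with visual reading at 24–72 h. MIC was the lowest concentration giving 100% inhibition versus the growth control (azoles 50% or 100%, by organism). Each isolate was run in duplicate in two independent experiments.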

[1] = tested on: Cryptococcus gattii species complex; assay: Antifungal activity against Cryptococcus gattii after 24 to 72 hrs by broth microdilution method; format: functional, Cryptococcus bacillisporus; method in brief: as §1
Candida albicans = assay: Antifungal activity against Candida albicans after 24 to 72 hrs by broth microdilution method; format: functional
Method in brief: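 CLSI M27-A3 broth microdilution for yeasts in RPMI 1640 with L-glutamine and no bicarbonate, buffered with 0.165 M MOPS to pH 7.0. Compounds were dissolved in water and tested at 0.175–87.5 μM final, 35°C. MIC was read visually at 24–72 h as 100% inhibition versus growth control. For MFC, 30 μl from clear wells went onto SDA at 35°C for 48–72 h, reading the lowest concentration without colonies. Duplicates, two independent runs.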

Candida tropicalis = assay: Antifungal activity against Candida tropicalis after 24 to 72 hrs by broth microdilution method; format: functional; method in brief: as §1
Nakaseomyces glabratus = assay: Antifungal activity against Candida glabrata after 24 to 72 hrs by broth microdilution method; format: functional; method in brief: as §1
Candida parapsilosis = assay: Antifungal activity against Candida parapsilosis after 24 to 72 hrs by broth microdilution method; format: functional; details: Lodderomyces parapsilosis; method in brief: as §1
Pichia kudriavzevii = assay: Antifungal activity against Candida krusei after 24 to 72 hrs by broth microdilution method; format: functional; method in brief: as §1
Candida dubliniensis = assay: Antifungal activity against Candida dubliniensis after 24 to 72 hrs by broth microdilution method; format: functional; method in brief: as §1
[2] = tested on: Meyerozyma guilliermondii; assay: Antifungal activity against Candida guilliermondii after 24 to 72 hrs by broth microdilution method; format: functional; method in brief: as §1
Clavispora lusitaniae = assay: Antifungal activity against Candida lusitaniae after 24 to 72 hrs by broth microdilution method; format: functional; method in brief: as §1

Structure (SMILES)	MIC (Cryptococcus neoformans) [µg/mL]	MIC50 (Cryptococcus neoformans) [µg/mL]	MIC90 (Cryptococcus neoformans) [µg/mL]	MIC [1] [µg/mL]	MIC50 [1] [µg/mL]	MIC90 [1] [µg/mL]	MIC (Candida albicans) [µg/mL]	MIC50 (Candida albicans) [µg/mL]	MIC90 (Candida albicans) [µg/mL]	MIC (Candida tropicalis) [µg/mL]	MIC50 (Candida tropicalis) [µg/mL]	MIC90 (Candida tropicalis) [µg/mL]	MIC (Nakaseomyces glabratus) [µg/mL]	MIC50 (Nakaseomyces glabratus) [µg/mL]	MIC90 (Nakaseomyces glabratus) [µg/mL]	MIC (Candida parapsilosis) [µg/mL]	MIC50 (Candida parapsilosis) [µg/mL]	MIC90 (Candida parapsilosis) [µg/mL]	MIC (Pichia kudriavzevii) [µg/mL]	MIC50 (Pichia kudriavzevii) [µg/mL]	further results
CC[C@H](C)C[C@H](C)CCCCCCCCC(=O)N[C@H]1C[C@@H](O)[C@@H](NCCN)NC(=O)[C@@H]2[C@@H](O)CCN2C(=O)[C@H]([C@H](O)CCN)NC(=O)[C@H]([C@H](O)[C@@H](O)c2ccc(O)cc2)NC(=O)[C@@H]2C[C@@H](O)CN2C(=O)[C@H]([C@@H](C)O)NC1=O [CASPOFUNGIN]	8 (≈ 7.32 µM)	8 (≈ 7.32 µM)	8 (≈ 7.32 µM)	8 (≈ 7.32 µM)	8 (≈ 7.32 µM)	8 (≈ 7.32 µM)	0.12 (≈ 0.11 µM)	0.14 (≈ 0.128 µM)	0.27 (≈ 0.247 µM)	0.14 (≈ 0.128 µM)	0.125 (≈ 0.114 µM)	0.25 (≈ 0.229 µM)	0.19 (≈ 0.174 µM)	0.125 (≈ 0.114 µM)	0.25 (≈ 0.229 µM)	0.66 (≈ 0.604 µM)	0.5 (≈ 0.457 µM)	1 (≈ 0.915 µM)	0.31 (≈ 0.284 µM)	0.25 (≈ 0.229 µM)	MIC90 (Pichia kudriavzevii): 0.5 µg/mL (≈ 0.457 µM); MIC (Candida dubliniensis): 0.07 µg/mL (≈ 0.064 µM); MIC50 (Candida dubliniensis): 0.06 µg/mL (≈ 0.0549 µM); MIC90 (Candida dubliniensis): 0.125 µg/mL (≈ 0.114 µM); MIC [2]: 1.15 µg/mL (≈ 1.05 µM); MIC50 [2]: 1 µg/mL (≈ 0.915 µM); MIC90 [2]: 2 µg/mL (≈ 1.83 µM); MIC (Clavispora lusitaniae): 0.54 µg/mL (≈ 0.494 µM); MIC50 (Clavispora lusitaniae): 0.5 µg/mL (≈ 0.457 µM); MIC90 (Clavispora lusitaniae): 1 µg/mL (≈ 0.915 µM)
OC(Cn1cncn1)(Cn1cncn1)c1ccc(F)cc1F [FLUCONAZOLE]	4.59 (≈ 15 µM)	4 (≈ 13.1 µM)	16 (≈ 52.2 µM)	4 (≈ 13.1 µM)	4 (≈ 13.1 µM)	8 (≈ 26.1 µM)	1.15 (≈ 3.75 µM)	0.5 (≈ 1.63 µM)	16 (≈ 52.2 µM)	1.41 (≈ 4.6 µM)	1 (≈ 3.27 µM)	4 (≈ 13.1 µM)	32 (≈ 104 µM)	16 (≈ 52.2 µM)	256 (≈ 836 µM)	2.14 (≈ 6.99 µM)	2 (≈ 6.53 µM)	4 (≈ 13.1 µM)	84.5 (≈ 276 µM)	64 (≈ 209 µM)	MIC90 (Pichia kudriavzevii): 128 µg/mL (≈ 418 µM); MIC (Candida dubliniensis): 0.43 µg/mL (≈ 1.4 µM); MIC50 (Candida dubliniensis): 0.25 µg/mL (≈ 0.816 µM); MIC90 (Candida dubliniensis): 0.5 µg/mL (≈ 1.63 µM); MIC [2]: 7.46 µg/mL (≈ 24.4 µM); MIC50 [2]: 4 µg/mL (≈ 13.1 µM); MIC90 [2]: 16 µg/mL (≈ 52.2 µM); MIC (Clavispora lusitaniae): 2.64 µg/mL (≈ 8.62 µM); MIC50 (Clavispora lusitaniae): 2 µg/mL (≈ 6.53 µM); MIC90 (Clavispora lusitaniae): 4 µg/mL (≈ 13.1 µM)
C[C@@H](c1ncncc1F)[C@](O)(Cn1cncn1)c1ccc(F)cc1F [VORICONAZOLE]	0.04 (≈ 0.115 µM)	0.03 (≈ 0.0859 µM)	0.125 (≈ 0.358 µM)	0.05 (≈ 0.143 µM)	0.06 (≈ 0.172 µM)	0.06 (≈ 0.172 µM)	0.04 (≈ 0.115 µM)	0.01 (≈ 0.0286 µM)	0.17 (≈ 0.487 µM)	0.07 (≈ 0.2 µM)	0.125 (≈ 0.358 µM)	0.25 (≈ 0.716 µM)	0.41 (≈ 1.17 µM)	0.25 (≈ 0.716 µM)	4 (≈ 11.5 µM)	0.043 (≈ 0.123 µM)	0.06 (≈ 0.172 µM)	0.06 (≈ 0.172 µM)	0.41 (≈ 1.17 µM)	0.25 (≈ 0.716 µM)	MIC90 (Pichia kudriavzevii): 1 µg/mL (≈ 2.86 µM); MIC (Candida dubliniensis): 0.011 µg/mL (≈ 0.0315 µM); MIC50 (Candida dubliniensis): 0.008 µg/mL (≈ 0.0229 µM); MIC90 (Candida dubliniensis): 0.016 µg/mL (≈ 0.0458 µM); MIC [2]: 0.124 µg/mL (≈ 0.355 µM); MIC50 [2]: 0.125 µg/mL (≈ 0.358 µM); MIC90 [2]: 0.25 µg/mL (≈ 0.716 µM); MIC (Clavispora lusitaniae): 0.02 µg/mL (≈ 0.0573 µM); MIC50 (Clavispora lusitaniae): 0.03 µg/mL (≈ 0.0859 µM); MIC90 (Clavispora lusitaniae): 0.16 µg/mL (≈ 0.458 µM)

From ChEMBL document CHEMBL1629527, “In vitro antifungal activities of bis(alkylpyridinium)alkane compounds against pathogenic yeasts and molds” (Antimicrob Agents Chemother, 2010)
